Drawing on ChEMBL document CHEMBL1145445, “Dual aromatase-steroid sulfatase inhibitors” (J Med Chem, 2007), this text covers inhibition in vivo, IC50 and inhibition for 24 molecules.

Bounds are passed on as bounds.

Experiment [1] has as its system Rattus norvegicus. As to the kind of experiment: Inhibition of steroid sulfatase in Wistar rat assessed as liver STS activity at 10 mg/kg, po after 24 hrs.
Experiment [2] concerns Rattus norvegicus. As to the kind of experiment: Inhibition of aromatase in Wistar rat assessed as reduction of PMSG-stimulated plasma estradiol level at 10 mg/kg, po after 24 hrs. In kind it is functional. The method, boiled down:
(§1)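 Female Wistar rats got a single sc injection of PMSG (200 IU). Three days later they received a single oral 10 mg/kg dose in THF/propylene glycol (10:90). Plasma estradiol was measured by radioimmunoassay at 3 or 24 h. Results are % inhibition of PMSG-stimulated estradiol, mean ± SE, n = 3, by Student's t test.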

Experiment [3] has as its system Rattus norvegicus. In words: Inhibition of aromatase in Wistar rat assessed as reduction of PMSG-stimulated plasma estradiol level at 10 mg/kg, po after 3 hrs. In kind it is functional. In a few lines: as §1
Experiment [4] deals with Rattus norvegicus. In words: Inhibition of steroid sulfatase in Wistar rat assessed as liver STS activity at 10 mg/kg, po after 3 hrs.
The target of experiment [5] is T1, Aromatase (Homo sapiens, UniProt P11511).
T1 sequence (P11511 whole entry): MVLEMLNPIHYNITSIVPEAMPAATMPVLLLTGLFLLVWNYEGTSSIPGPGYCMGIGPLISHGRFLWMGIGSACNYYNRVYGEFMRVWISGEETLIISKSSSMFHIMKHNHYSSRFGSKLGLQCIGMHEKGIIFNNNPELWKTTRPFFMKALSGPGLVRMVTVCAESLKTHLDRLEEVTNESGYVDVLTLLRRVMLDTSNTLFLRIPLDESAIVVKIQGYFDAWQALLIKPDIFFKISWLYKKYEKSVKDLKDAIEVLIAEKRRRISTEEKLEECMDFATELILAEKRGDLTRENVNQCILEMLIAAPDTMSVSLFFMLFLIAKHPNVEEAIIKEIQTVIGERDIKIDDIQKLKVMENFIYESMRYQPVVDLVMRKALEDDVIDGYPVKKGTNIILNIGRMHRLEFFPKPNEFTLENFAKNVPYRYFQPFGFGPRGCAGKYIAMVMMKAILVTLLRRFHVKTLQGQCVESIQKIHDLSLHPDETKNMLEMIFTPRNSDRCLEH
In words: Inhibition of aromatase in JEG3 cell membrane. The class given is cell-based, JEG-3.

The next experiment has as its target T2, Steryl-sulfatase (Homo sapiens, UniProt P08842).
T2 sequence (P08842 whole entry): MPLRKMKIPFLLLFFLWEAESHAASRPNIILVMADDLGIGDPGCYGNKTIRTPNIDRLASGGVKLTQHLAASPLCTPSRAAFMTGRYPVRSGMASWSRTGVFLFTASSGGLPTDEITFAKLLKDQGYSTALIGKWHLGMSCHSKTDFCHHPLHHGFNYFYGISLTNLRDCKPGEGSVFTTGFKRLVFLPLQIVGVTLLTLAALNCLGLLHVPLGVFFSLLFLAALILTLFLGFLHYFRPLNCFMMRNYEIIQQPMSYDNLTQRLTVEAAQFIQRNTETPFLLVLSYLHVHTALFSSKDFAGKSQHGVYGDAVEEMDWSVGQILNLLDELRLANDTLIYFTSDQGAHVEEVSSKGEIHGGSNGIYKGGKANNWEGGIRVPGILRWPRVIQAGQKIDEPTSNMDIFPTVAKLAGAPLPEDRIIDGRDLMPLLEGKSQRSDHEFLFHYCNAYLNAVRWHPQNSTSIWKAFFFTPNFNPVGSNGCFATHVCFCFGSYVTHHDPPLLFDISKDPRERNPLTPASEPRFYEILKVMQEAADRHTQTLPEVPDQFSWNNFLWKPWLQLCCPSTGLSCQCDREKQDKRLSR
In words: Inhibition of steroid sulfatase in JEG3 cell membrane. The class given is cell-based, JEG-3.

The subject of experiment [6] is Rattus norvegicus. In words: Inhibition of steroid sulfatase in Wistar rat liver at 10 mg/kg, po after 3 hrs. In kind it is functional. The method, boiled down:
(§2)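 Female Wistar rats were primed with a single sc injection of PMSG (200 IU). Three days later they were dosed once orally at 10 mg/kg in THF/propylene glycol (10:90). Liver was collected 3 or 24 h after dosing and STS activity assayed. Results are expressed against activity in untreated animals, mean ± SE, n = 3.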

Experiment [7] has as its target T1, Aromatase. In words: Inhibition of aromatase in JEG3 cell membrane at 1 uM. The class given is cell-based. Conditions: JEG-3, human; read-out: Activity.
The subject of experiment [8] is Rattus norvegicus. In words: Inhibition of steroid sulfatase in Wistar rat liver at 10 mg/kg, po. The class given is functional. The method, boiled down:
as §2

Turning to `N#Cc1ccc(C(c2ccc(C#N)cc2)n2cncn2)cc1` [LETROZOLE], the inhibition in vivo at 10 mg/kg with Rattus norvegicus [1] turned out to be 6%; with Rattus norvegicus [2], 100%; in the experiment with Rattus norvegicus [3], 100%; in the experiment on Rattus norvegicus [4] it was 3%.

As to `COc1cc(CN(c2ccc(C#N)cc2)n2cnnc2)cc(Cl)c1OS(N)(=O)=O`, the IC50 on Aromatase [5] stood at 2.9 nM; against Steryl-sulfatase, 536 nM.

Molecule `N#Cc1ccc(N(Cc2cccc(O)c2)n2cnnc2)cc1` displayed a half-maximal inhibitory concentration (IC50) on Aromatase [5] of 2.8 nM.

With `N#Cc1ccc(N(Cc2cc(Cl)c(O)c(Cl)c2)n2cnnc2)cc1`, at Aromatase [5], the IC50 was 7.6 nM.

At Aromatase [5], `N#Cc1ccc(N(Cc2ccc(C(F)(F)F)c(O)c2)n2cnnc2)cc1` showed a half-maximal inhibitory concentration (IC50) of 0.4 nM.

Turning to `N#Cc1ccc(N(Cc2ccc(F)c(OS(N)(=O)=O)c2)n2cnnc2)cc1`, the inhibition in vivo at 10 mg/kg in the experiment on Rattus norvegicus [1] is 33%; in the experiment with Rattus norvegicus [2] it was 20%; in the experiment with Rattus norvegicus [3] it was 82%; in the experiment on Rattus norvegicus [4], 98%; in the experiment with Rattus norvegicus [6], 100%.

`N#Cc1ccc(N(Cc2ccc(OS(N)(=O)=O)cc2)n2cnnc2)cc1`: the inhibition at 1 µM on Aromatase [7] is 63.4%.

In the case of `COc1cc(CN(c2ccc(C#N)cc2)n2cnnc2)cc(Cl)c1O`, the midpoint of inhibition against Aromatase [5], the IC50, lay at 0.51 nM. In other words, the sub-nanomolar range.

Turning to `N#Cc1ccc(N(Cc2ccc(Br)c(O)c2)n2cnnc2)cc1`, the IC50 at Aromatase [5] was 0.5 nM.

Molecule `N#Cc1ccc(N(Cc2ccc(O)c(C#N)c2)n2cnnc2)cc1` yielded an IC50 at Aromatase [5] of 24 nM. Against the preceding molecule, the IC50 is about 48-fold higher.

The molecule `N#Cc1ccc(N(Cc2ccc(Br)c(OS(N)(=O)=O)c2)n2cnnc2)cc1` showed an IC50 at Steryl-sulfatase greater than 10000 nM.

Turning to `COc1ccc(CN(c2ccc(C#N)cc2)n2cnnc2)cc1OS(N)(=O)=O`, the concentration for half-maximal inhibition (IC50) on Steryl-sulfatase was greater than 10000 nM.

For the molecule `N#Cc1ccc(N(Cc2ccc(OS(N)(=O)=O)c(C#N)c2)n2cnnc2)cc1`, the IC50 was 27 nM on Aromatase [5] and greater than 10000 nM against Steryl-sulfatase.

`N#Cc1ccc(N(Cc2ccc(Cl)c(O)c2)n2cnnc2)cc1` came in with a concentration for half-maximal inhibition (IC50) on Aromatase [5] of 0.18 nM.

At Aromatase [5], `N#Cc1ccc(N(Cc2ccc(F)c(O)c2)n2cnnc2)cc1` had an IC50 of 0.6 nM.

`N#Cc1ccc(N(Cc2ccc(OS(N)(=O)=O)c(Br)c2)n2cnnc2)cc1`: the inhibition in vivo at 10 mg/kg in the experiment with Rattus norvegicus [1] amounted to 72%; in the experiment with Rattus norvegicus [2], 85%; in the experiment with Rattus norvegicus [3], 100%; in the experiment with Rattus norvegicus [4], 98%; with Rattus norvegicus [6], 100%; with Rattus norvegicus [8], 100%.

Consider `N#Cc1ccc(N(Cc2ccc(OS(N)(=O)=O)c(I)c2)n2cnnc2)cc1`, for which the IC50 at Aromatase [5] was found to be 1.5 nM; against Steryl-sulfatase, 190 nM.

`N#Cc1ccc(N(Cc2c(F)c(F)c(O)c(F)c2F)n2cnnc2)cc1`: the half-maximal inhibitory concentration (IC50) against Aromatase [5] came out at 159 nM.

At Aromatase [5], `COc1cc(CN(c2ccc(C#N)cc2)n2cnnc2)ccc1O` yielded a concentration for half-maximal inhibition (IC50) of 2.8 nM.

Consider `COc1cc(CN(c2ccc(C#N)cc2)n2cnnc2)ccc1OS(N)(=O)=O`, for which the half-inhibitory concentration (IC50) came out at 42 nM on Aromatase [5] and 380 nM at Steryl-sulfatase.

`N#Cc1ccc(N(Cc2ccc(O)c(C(F)(F)F)c2)n2cnnc2)cc1` gave a half-maximal inhibitory concentration (IC50) at Aromatase [5] of 0.88 nM.

Consider `N#Cc1ccc(N(Cc2ccc(O)c(I)c2)n2cnnc2)cc1`, for which inhibition against Aromatase [5] was half-maximal at 0.33 nM (IC50).

Regarding `NS(=O)(=O)Oc1ccc2c3c(c(=O)oc2c1)CCCCC3` [IROSUSTAT], the inhibition in vivo at 10 mg/kg in the experiment on Rattus norvegicus [1] amounted to 97%; with Rattus norvegicus [4] it was 100%.

Regarding `COc1ccc(CN(c2ccc(C#N)cc2)n2cnnc2)cc1O`, at Aromatase [5], the IC50 was 1.2 nM.
